Assay results published in publication PMC2213236 (The Journal of Experimental Medicine, 2005).

Tests used:
[1] = test system: human CD4^+ T cell clones to proinsulin; format: cell-based; conditions: for stimulation of clones by insulin and proinsulin: titrated from 1 μM to 0.1 nM, mean of triplicates ± SEM
In short: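 Clones were cultured in triplicate in IMDM with 5% pooled human serum and irradiated APCs (autologous or HLA-matched PBMCs at 20 Gy, or EBV B-cell lines at 50 Gy). Insulin or proinsulin was used at 10 μg/ml, with anti-HLA DR mAb at 5 μg/ml where indicated. RP-HPLC fractions were tested at 1/400. After 2 d, 3H-thymidine (0.5 μCi/well, 18 h) was added; β-scintillation; mean ± SEM of triplicates.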

murine T cells = conditions: first 14 amino acids of the A-chain of bovine insulin; cited from earlier work
human T cells = conditions: first 14 amino acids of the A-chain of bovine insulin; cited from earlier work
[2] = Formation and reduction of the vicinal disulfide bond; format: physicochemical; conditions: MS, unpublished data
HLA DRB1*0404 = assay: HLA DR binding; set-up: species or system human; conditions: compared with the serine-substituted homologue
[3] = test system: proinsulin-specific CD4^+ T cell clones from two healthy HLA DR4^+ donors; assay: Proliferation of proinsulin-specific CD4+ T cell clones from healthy donors; format: cell-based, human; conditions: 13 clones from two healthy HLA DR4^+ donors (6 and 7 clones); unpublished data

proinsulin: Recombinant human proinsulin produced in-house, shown to be folded correctly and free of endotoxin
stimulation of clones by insulin and proinsulin [1]: stimulated the clones equally

GIVEQCCASVCSLY
recognition by T cells after immunization (murine T cells): recognized | recognition by T cells after immunization (human T cells): recognized

KRGIVEQC-CTSISSL (disulfide)
effect of dithiothreitol on the vicinal disulfide bond ([2]; dithiothreitol treatment, mass increased by 2 Dltons): reduced the vicinal disulfide bond | effect of the vicinal disulfide bond on binding to HLA DR4 (HLA DRB1*0404): did not alter binding to HLA DR4

KRGIVDQCCTSICSL
potency relative to the human homologue (fold less potent) ([1]; mouse vs human insulin A1-13, 50—0.05 μM peptide): ~10 -fold less potent

insulin: clinical grade recombinant insulin
HLA DR dependence of the response to insulin ([1]; clinical grade recombinant insulin 10 μg/ml, anti-HLA DR mAb 5 μg/ml): HLA DR dependent | stimulation of clones by insulin and proinsulin [1]: stimulated the clones equally

S-11: analogue peptide with serine substituted for cysteine at position A11 (KRGIVEQSSTSISSL)
formation of the vicinal disulfide bond ([2]; S-11 peptide in culture medium): within minutes | effect of TCEP reduction on ability to stimulate the clones ([1]; S-11 peptide (1 μM) treated with the disulfide-reducing agent TCEP): abolished the ability of S-11 to stimulate the clones

S-6: serine substituted for the cysteine at A6
proliferation of T cell clones to RP-HPLC fractions ([1]; S-6 peptide in similar experiments, unpublished data): No fractions stimulated proliferation

KRGIVEQCCTSICSL [KR-A1-13]
clones proliferating in response to peptide [3]: none
